# This is a sample that favours compounds with a hit; in the whole collection about 0.63% have one here.
# GSK3A inh = blockers of GSK3A enzyme activity – biochemical, luminescence, cell-free homogeneous, HTS, primary screen. Glycogen synthase kinase-3 alpha (Homo sapiens), P49840. inhibition, % at 10 µM. GSK-3 alpha kinase, ADP-Glo luminescence, 60 min. 0.1% of 320,000 active;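 active = more than half of replicates show inhibition above 20%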;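 also: GST-tagged GSK-3 alpha with peptide substrate and 25 µM ATP; 0% = DMSO neutral wells and 100% = GW8510 positive control wells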
# STK33 kinase inh = inhibitors of purified STK33 kinase, primary screen, biochemical, ADP-Glo luminescence, homogeneous, cell-free | Serine/threonine-protein kinase 33 (Homo sapiens), Q9BYT3 | MBP phosphorylation | inhibition, % at 10 µM | 0.073% of 320,000 active | AID 2661, 2010;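 active = inhibition at or above 25%, using the most active replicate where run in duplicate; inactive = inhibition below 25%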
# Pemphigus Ab inh = inhibitors of pemphigus antibody binding to DSG3, primary screen, biochemical, bead-based, flow cytometry, scFv-GFP; Desmoglein-3 (Homo sapiens), P32926; DSG3-coupled beads, scFv-anti-DSG3-GFP binding; stronger effect = lower value; binding (percent of control), % at 10 µM; 0.48% of 310,000 active; AID 588358, 2011;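 active = binding more than 3 SD below its plate's average and above zero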;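 also: hits lower antibody fragment binding to DSG3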
# Target sequence (P32926 whole entry, looked up, the tested form may be a part): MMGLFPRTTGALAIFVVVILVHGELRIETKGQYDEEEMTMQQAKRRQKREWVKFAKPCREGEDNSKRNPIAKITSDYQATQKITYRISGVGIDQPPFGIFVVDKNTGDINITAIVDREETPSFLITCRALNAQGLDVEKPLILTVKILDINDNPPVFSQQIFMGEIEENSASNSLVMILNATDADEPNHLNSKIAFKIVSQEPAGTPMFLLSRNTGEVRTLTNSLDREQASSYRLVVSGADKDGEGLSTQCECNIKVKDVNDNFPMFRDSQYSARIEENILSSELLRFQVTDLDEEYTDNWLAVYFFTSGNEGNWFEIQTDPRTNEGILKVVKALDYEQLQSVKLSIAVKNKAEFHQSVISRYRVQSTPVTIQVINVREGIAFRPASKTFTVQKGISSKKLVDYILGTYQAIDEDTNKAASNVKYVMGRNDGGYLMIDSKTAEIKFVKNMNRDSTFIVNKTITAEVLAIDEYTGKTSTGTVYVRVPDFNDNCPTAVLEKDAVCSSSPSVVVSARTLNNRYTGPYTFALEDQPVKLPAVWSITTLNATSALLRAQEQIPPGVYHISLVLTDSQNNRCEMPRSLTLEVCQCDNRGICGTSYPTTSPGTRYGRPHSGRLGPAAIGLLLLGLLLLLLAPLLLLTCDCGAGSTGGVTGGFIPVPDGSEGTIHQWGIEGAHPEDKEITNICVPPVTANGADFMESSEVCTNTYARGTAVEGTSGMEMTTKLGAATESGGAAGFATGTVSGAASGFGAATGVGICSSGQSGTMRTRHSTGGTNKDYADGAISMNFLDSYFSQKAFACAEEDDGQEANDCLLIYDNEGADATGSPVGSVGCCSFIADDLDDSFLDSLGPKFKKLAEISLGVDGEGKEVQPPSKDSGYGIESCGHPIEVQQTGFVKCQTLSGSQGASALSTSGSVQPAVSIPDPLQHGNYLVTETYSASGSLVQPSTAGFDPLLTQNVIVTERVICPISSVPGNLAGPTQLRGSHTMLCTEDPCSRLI
# GSK3B inh = human GSK3beta kinase inhibitors, primary screen, biochemical, cell-free homogeneous, HTS; Glycogen synthase kinase-3 beta (Homo sapiens), P49841; GST-GSK3beta kinase, ADP-Glo luminescence, 60 min; stronger effect = lower value; activity score (negative = inhibition), % at 10 µM; 0.038% of 300,000 active;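 active = more than half of replicate wells score below -50%, meaning over 50% inhibition versus plate controls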;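 also: 0% = median DMSO wells and -100% = median GW8510 positive control wells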
#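 test system = GST-tagged human GSK3beta kinase, cell-free | reagent = 25 µM ATP with peptide substrate | dosing = one dose of 10 µM per compound | schedule = 60 min reaction, RT | detection = luminescent ADP-Glo measurement of ADP formed | control set = DMSO neutral wells and GW8510 at 20 µM as positive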
# MT1-MMP act inh = blockers of MT1-MMP proenzyme processing, primary screen, HT1080 RFP-PRO-GFP cells, GFP/RFP fluorescence. Matrix metalloproteinase-14 (Homo sapiens), P50281. GFP/RFP ratio fluorescence, overnight; percent of plate control window, DMSO zero. GFP/RFP ratio change, % at 20 µM. 0.061% of 360,000 active;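 active = GFP/RFP ratio change of at least 30% with cell ATP level not reduced by more than half and red fluorescence within 50% of control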
#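 Material – HT1080 RFP-PRO-GFP cells · Control set – DMSO wells and RFP-L50D-GFP cells · Incubation – overnight cell settling, then overnight compound exposure, 37 °C, 5% CO2 · Compound dosing – single-point 20 µM compound, 1% DMSO · Read-out – GFP/RFP fluorescence ratio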
# Active calls of the source: *; / = not tested or not shown.
SMILES,GSK3A inh,STK33 kinase inh,Pemphigus Ab inh,GSK3B inh,MT1-MMP act inh
Cc1cccc(C)c1NC(=O)C1(C)CN(S(C)(=O)=O)CC(=O)N1Cc1ccco1 (stereo unspecified),/,/,/,/,0
CCCc1cc(=O)oc2cc(OCC(=O)NCc3ccccn3)ccc12,-1,-2,109,0,-1
C[C@H]1[C@H](C)CC[C@]2(C(=O)O)CC[C@]3(C)C(=CC[C@@H]4[C@@]5(C)CC[C@H](O)C(C)(C)[C@@H]5CC[C@]43C)[C@H]12,-3,-1,98,4,-5
Cc1cccc(C)c1NC(=O)C(c1cc2ccccc2o1)N1CCN(C)CC1 (stereo unspecified),/,/,/,/,-1
COc1cc(OC)cc(C2=Cc3ccccc3C(CC(=O)c3ccco3)N2c2ccc(-c3cncnc3)cc2)c1 (stereo unspecified),/,/,/,/,-5
Cc1c(NC(=O)c2cc(-c3ccc(F)cc3)nc3ccccc23)c(=O)n(-c2ccccc2)n1C,1,1,67*,/,5
CCC(CC)C(=O)Nc1nnc(S(=O)(=O)N2CCc3ccccc32)s1,-2,-1,93,0,5
CC(C)(C)c1ccc(C(=O)N2CCN(CCNC(=O)C(=O)NCc3ccc(Cl)cc3)CC2)cc1,0,1,96*,-2,8
O=C(O)c1cccc(N/N=C(\N=Nc2ccccc2)c2ccccc2)c1,0,-1,/,0,9
O=C1/C(=C/c2ccc3c(c2)OCO3)Oc2cc(OCC(=O)N3CCC[C@H]3C(=O)O)ccc21,59*,5,/,1,2
O=C(Nc1ccccc1C(=O)N1CCOCC1)c1cccnc1,-2,0,120,-4,5
CCOC(=O)C1=C[C@@H](C2CCCCC2)N(S(=O)(=O)c2ccc([N+](=O)[O-])cc2)[C@H]1c1ccccc1,/,/,/,/,-4
COc1cc2c(cc1OC)C(=O)C(Br)CC2 (stereo unspecified),/,/,95,/,2
COC(=O)c1nnn(-c2nonc2N)c1CN1CCc2ccccc21,64*,-2,100,-6,-2
CC(C)(C)S(=O)N1Cc2cc(C(=O)N[C@@H]3CCN(Cc4ccccc4)C3)nc(-c3cccc(-c4cc5ccccc5o4)c3)c2[C@@H]1CCO (stereo partly specified),/,/,/,/,-6
O=C(CC1S/C(=N\S(=O)(=O)c2ccc(F)cc2)N(c2ccccc2)C1=O)Nc1ccccc1 (stereo unspecified),-3,-2,79*,-3,-1
O=[N+]([O-])c1ccc2[nH]c(O)c(N=Nc3ccc(F)cc3)c2c1,3,0,92,-2,-20
C#CCn1c2ccccc2c2nc3ccccc3nc21,-1,1,82*,-2,0
O=C(c1ccc2c3n(nc2c1)-c1ccccc1CO3)N1CCOCC1,51*,43*,100,-23,-1
COC(CNc1nc(SC)nc2sc3c(c12)CCN(C)C3)OC,25,2,116,-15,1
CN1CCN(c2ccccc2NC(=O)c2ccc(Br)o2)CC1,14,14,98,-36,4
COc1ccccc1C(=O)Nc1c2c(nn1-c1ccc(Cl)cc1)CS(=O)(=O)C2,0,0,100,-1,1
C[C@H](CO)N1C[C@H](C)[C@@H](CN(C)Cc2ccccc2)OCc2cnnn2CCCC1=O,/,/,91*,/,10
COc1ccc(Nc2ccc(OC)cc2)cc1,7,-1,100,-2,38*
COC(=O)[C@@]12C[C@@H](CC(=O)N3CCN(C(=O)c4ccco4)CC3)C(=O)N(CCc3ccc(OC)c(OC)c3)C1=CCC(C)(C)C2,/,/,/,/,0
SMILES,GSK3A inh,STK33 kinase inh,Pemphigus Ab inh,GSK3B inh,MT1-MMP act inh
CCNC(=O)NC(=O)COC(=O)c1ccccc1SCC(=O)NC(=O)NCC,2,0,110,-1,35*
COC(=O)[C@]12CCCCC=C1N(CCC1=CCCCC1)C(=O)[C@H](CC(=O)N1CCCCC1)C2,/,/,/,/,-3
N#Cc1ccc(-c2ccc(F)cc2)nc1Oc1ccc(F)cc1,-2,0,82*,4,2
O=C(NCc1ccccc1)c1ccc(C(=O)NCc2ccccc2)cc1,/,/,79*,/,5
CC(=O)Nc1cccc(-c2cnc(N)c(C(=O)c3cccnc3)n2)c1,89*,13,109,/,-19
CCOC(=O)Cc1csc(-n2sc3ccccc3c2=O)n1,-1,-2,44*,1,-3
COc1cc(/C=C2\SC(=Nc3ccccc3OC)NC2=O)ccc1O,8,68*,101,-6,-105
CC(=O)C1=C(C)NC(SCC(=O)c2ccc(Cl)cc2Cl)=C(C#N)C1c1ccco1 (stereo unspecified),1,9,77*,4,-32
CC1CCCN(S(=O)(=O)c2ccc(S(=O)(=O)N3CCC4(CC3)OCCO4)cc2)C1 (stereo unspecified),-2,-1,68*,10,4
O=C(/C=C/C(=O)NCc1cccs1)NCc1cccs1,-2,-5,72*,-1,0
CCOC(=O)C1=CCC(c2cc3ccccc3[nH]2)NC1 (stereo unspecified),/,/,/,/,-1
COc1ccc(OC)c(NC(=O)Nc2nc(C(N)CCc3ccccc3)cs2)c1 (stereo unspecified),/,/,/,/,-6
CCOC(=O)c1c2c3c(cccc3[nH]c1=O)C(=O)c1ccccc1-2,0,0,100,1,-10
O=C(Cn1ncc2c([nH]c3ccccc32)c1=O)N1CCN(c2ccccn2)CC1,-11,-1,-6.6*,0,-3
Cc1ccsc1C(=O)N1CCC1(C)C(=O)NCCC#N (stereo unspecified),/,/,/,/,1
O=[N+]([O-])c1ccc2[nH]c(O)c(N=NC3CCS(=O)(=O)C3)c2c1 (stereo unspecified),0,0,85*,0,2
O=C1c2ccccc2-c2onc3ccc(NCCCn4ccnc4)c1c23,63*,48*,/,-29,/
CCn1c(C)cc(C(=O)CSc2nnc(C3CC3)n2C2CC2)c1C,/,/,104,/,0
CCCC(=O)N1CCC1(C)C(=O)Nc1cccc(F)c1 (stereo unspecified),/,/,/,/,0
CCCCNC(=O)c1[nH]c(C2CCNCC2)nc1-c1cccc(C(F)(F)F)c1,/,/,/,/,-1
CCOC(=O)Nc1sc(NS(=O)(=O)c2ccc(C)cc2)nc1C,-1,-3,73*,2,2
CC1CC(O)C2C3(C)CCCC2(COC3=O)C12CCC1(CCOC1=O)O2 (stereo unspecified),/,/,/,/,3

# Screens deposited in PubChem BioAssay by several laboratories.
